This is an account of results in ChEMBL document CHEMBL4049458, “Structure-Based Optimization of Thiophene[3,2-d]pyrimidine Derivatives as Potent HIV-1 Non-nucleoside Reverse Transcriptase Inhibitors with Improved Potency against Resistance-Associated Variants” (J Med Chem, 2017).

Molecules are shown by their SMILES.

As a reminder, the EC50 is the concentration at which the effect is half-maximal. Broadly, the IC50 is the concentration that gives 50% inhibition. One may read the AUC(0-t) as exposure summed from dosing to a finite time, without extrapolation to infinity. A high value points to high exposure. Broadly, the MRT last is the average time that molecules of a dose stay in the body. The term Tmax denotes the time at which the peak concentration occurs. What is called Cmax is the highest concentration seen after dosing. As a reminder, the AUC(0-inf) is the area under the concentration-time curve extrapolated to infinity. Read a high AUC(0-inf) as more exposure. Broadly, the MRT inf is the average time that molecules of a dose stay in the body. As a reminder, the AUC is the area under the concentration-time curve, a measure of exposure.

The subject of series [1] is Human immunodeficiency virus 1. The series is described as follows: Antiviral activity against wild type HIV1 3B harboring reverse transcriptase infected in human MT4 cells assessed as protection against virus induced cytotoxicity after 5 days by MTT assay. It counts as functional, cell-based. The note with it: Human immunodeficiency virus 1, 3B, MT4, 120 h. On the technique in general: Formazan colour is commonly taken as a measure of viable cells.

In series [2] the test system is Mus musculus. Briefly: Toxicity in Kunming mouse assessed as mortality at 2000 mg/kg, ig administered via gavage measure after 2 weeks. It counts as organism-based. The settings on record: in vivo, po, 336 h.
Series [3] can be described thus: Inhibition of recombinant wild type HIV1 3B reverse transcriptase infected in human MT4 cells assessed as decrease in biotin-dUTP incorporation after 1 hr. The note with it: Human immunodeficiency virus 1, 3B, MT4, 1 h. It counts as cell-based. The gist of the method:
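Recombinant HIV-1 RT assayed with a kit ELISA. Enzyme, reconstituted template and nucleotides (DIG-dUTP, biotin-dUTP, dTTP) were incubated in incubation buffer with or without inhibitor for 1 h at 37 °C. Product was captured on streptavidin plates for 1 h at 37 °C, then anti-DIG-POD was added for 1 h at 37 °C, followed by ABTS. Read at OD405.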

Series [4] relates to Rattus norvegicus. Briefly: VRT(0 to infinity) in Sprague-Dawley rat at 2 mg/kg, iv by LC-MS analysis. Format: ADME, organism-based. The note with it: in vivo.
Series [5] can be described thus: AUC(0 to t) in Sprague-Dawley rat at 24 mg/kg, po by LC-MS analysis. It counts as ADME, organism-based. The settings on record: in vivo.
Series [6] is described as follows: MRT(0 to t) in Sprague-Dawley rat at 2 mg/kg, iv by LC-MS analysis. It counts as ADME, organism-based. The note with it: in vivo.
A short description of series [7]: Tmax in Sprague-Dawley rat at 24 mg/kg, po by LC-MS analysis. Format: ADME, organism-based. The note with it: in vivo.
The nature of series [8]: Apparent half life in Sprague-Dawley rat at 24 mg/kg, po by LC-MS analysis. It counts as ADME, organism-based. The note with it: in vivo, read-out: t1/2(app) (converted).
In series [9] the test system is Rattus norvegicus. Briefly: VRT(0 to t) in Sprague-Dawley rat at 24 mg/kg, po by LC-MS analysis. Format: ADME, organism-based. The note with it: in vivo.
Series [10] can be described thus: Apparent half life in Sprague-Dawley rat at 2 mg/kg, iv by LC-MS analysis. It counts as ADME, organism-based. The note with it: in vivo, read-out: t1/2(app) (converted).
Series [11] can be described thus: MRT(0 to t) in Sprague-Dawley rat at 24 mg/kg, po by LC-MS analysis. The note with it: in vivo. Format: ADME, organism-based.
For series [12], the system named is Mus musculus. The series is described as follows: Toxicity in Kunming mouse assessed as increase in body weight at 2000 mg/kg, ig administered via gavage measure after 2 weeks. It counts as organism-based. The settings on record: in vivo, po, 336 h.
Series [13] is described as follows: Cmax in Sprague-Dawley rat at 2 mg/kg, iv by LC-MS analysis. It counts as ADME, organism-based. More on the design: dose 2 mg/kg, route intravenous. The note with it: in vivo.
The nature of series [14]: AUC(0 to infinity) in Sprague-Dawley rat at 2 mg/kg, iv by LC-MS analysis. More on the design: dose 2 mg/kg, time infinity, route intravenous. The note with it: in vivo. Format: ADME, organism-based.
The nature of series [15]: MRT(0 to infinity) in Sprague-Dawley rat at 2 mg/kg, iv by LC-MS analysis. Format: ADME, organism-based. The settings on record: in vivo.
A short description of series [16]: Cmax in Sprague-Dawley rat at 24 mg/kg, po by LC-MS analysis. It counts as ADME, organism-based. More on the design: dose 24 mg/kg, route oral. The settings on record: in vivo.
A short description of series [17]: AUC(0 to t) in Sprague-Dawley rat at 2 mg/kg, iv by LC-MS analysis. It counts as ADME, organism-based. The note with it: in vivo.
Series [18] deals with Rattus norvegicus. The series is described as follows: VRT(0 to t) in Sprague-Dawley rat at 2 mg/kg, iv by LC-MS analysis. The settings on record: in vivo. It counts as ADME, organism-based.
The subject of series [19] is Rattus norvegicus. Briefly: VRT(0 to infinity) in Sprague-Dawley rat at 24 mg/kg, po by LC-MS analysis. Format: ADME, organism-based. The settings on record: in vivo.
The test system of series [20] is Rattus norvegicus. The series is described as follows: AUC(0 to infinity) in Sprague-Dawley rat at 24 mg/kg, po by LC-MS analysis. It counts as ADME, organism-based. The arrangement: dose 24 mg/kg, route oral, time infinity. The settings on record: in vivo.
The nature of series [21]: MRT(0 to infinity) in Sprague-Dawley rat at 24 mg/kg, po by LC-MS analysis. The settings on record: in vivo. It counts as ADME, organism-based.
The subject of series [22] is Rattus norvegicus. The series is described as follows: Apparent clearance during terminal phase in Sprague-Dawley rat at 2 mg/kg, iv by LC-MS analysis. Format: ADME, organism-based. The note with it: in vivo.

`Cc1cc(/C=C/C#N)cc(C)c1Oc1nc(NC2CCN(Cc3ccc(S(N)(=O)=O)cc3)CC2)nc2ccsc12`: in [1], the EC50 came out at 1.22 nM. The Activity entry in the series on Mus musculus [2] and with Mus musculus [12] was “Non-Toxic” throughout. In addition, the IC50 in [3] came out at 160 nM. For the same compound, the VRT in the series with Rattus norvegicus [4] came to 3.72 hr2; in the series with Rattus norvegicus [19], 35.67 hr2. In addition, the AUC(0-t) was 2320 ng·h/mL in series [5] and 1370 ng·h/mL in series [17]. Moreover, the MRT last in series [6] was determined as 1.57 h; in series [11], 3.71 h. The Tmax in series [7] is 1.7 h. Moreover, the half-life in series [8] is 3.93 h; in series [10] it was 1.34 h. Besides, the “VRT(t)” value was 8.11 hr2 in the series with Rattus norvegicus [9] and 2.78 hr2 in the series on Rattus norvegicus [18]. Also, the Cmax in series [13] stood at 2220 ng/mL; in [16] it was 553 ng/mL. In series [14], this compound had a total exposure AUC(0-inf) of 1390 ng·h/mL. Further, the figures for the MRT inf in series [15] and in series [21] were 1.69 h and 5.54 h, respectively. In the series with Rattus norvegicus [20], this compound came in with an AUC of 2692.2 ng·h/mL. Moreover, the CLz/F with Rattus norvegicus [22] stood at 0.242 mL/min/kg.
